Diaphorase inh: inhibits diaphorase or chemically oxidizes, flagging diaphorase assay artifacts. diaphorase resazurin-to-resorufin fluorescence, NADH, 16 min; bacterial (C. kluyveri) enzyme, not human. inhibition, % at 20 µM. hit rate 0.69% among 190,000;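 active = primary screen inhibition at 20 µM above a set limit, cut at about 50% in these data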
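Test system: Clostridium kluyveri diaphorase enzyme / Quantity: diaphorase at 0.14 U/mL in enzyme working solution / Incubation: 16-min room-temperature incubation before reading / Benchmarks: NADH-free wells as positive control, DMSO-only neutral wells / Signal: resorufin fluorescence 544/590 nm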
PfGluPho inh: PfG6PD (Plasmodium falciparum) enzyme inhibition. hit rate 0.78% among 350,000. PfGluPho enzyme, NADPH resazurin-diaphorase fluorescence. inhibition, % at 20 µM;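 active = inhibition reaching at least a set limit at 20 µM in the primary screen, cut at about 59% in these data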
Tb hexokinase: blocks Trypanosoma brucei hexokinase 1 activity; recombinant TbHK1, G6PDH-coupled NADH A340; inhibition, % at 10 µM; hit rate 0.11% among 220,000;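 active = inhibition of 50% or more in the single-dose primary screen; inactive = inhibition below 50%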
Diaphorase act: diaphorase activation or chemical reduction counter-screen; Diaphorase/resazurin coupled assay, resorufin fluorescence, 16 min; hits give high values; 1 = vehicle wells, 0 = NADH-free wells; activation factor at 20 µM; hit rate 0.005% among 190,000;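 active = diaphorase activity raised at least twofold by the compound at 20 µM; inactive = activation factor below 2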
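Material: purified diaphorase enzyme from Clostridium kluyveri; Also added: 0.114 mM NADH and 0.1 mM resazurin, final amounts; Doses: single compound dose of 20 µM, 1% DMSO final; Times: 16 min enzyme reaction, ambient temperature; Detection: resorufin fluorescence, excitation 544 nm, emission 590 nm; Measure: increased resorufin signal from activators or reducing compounds.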
G6PDH CS: L. mesenteroides G6PDH inhibition counter-screen; inhibition, % at 5 µM; AID 1020; Purified L. mesenteroides G6PDH, diaphorase/resazurin coupled fluorescence, 45 min; hit rate 0.12% among 200,000; in the data active = inhibition above about 50%
HKDC1 inh: blocks human hexokinase HKDC1 activity. hit rate 0.16% among 340,000. AID 493160. recombinant HKDC1, G6PDH/diaphorase resazurin coupled fluorescence. inhibition, % at 20 µM. Q2TB90;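 active = inhibition above about 35% when tested at 20 µM, limit read from the data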
Target sequence (Q2TB90 whole entry, looked up): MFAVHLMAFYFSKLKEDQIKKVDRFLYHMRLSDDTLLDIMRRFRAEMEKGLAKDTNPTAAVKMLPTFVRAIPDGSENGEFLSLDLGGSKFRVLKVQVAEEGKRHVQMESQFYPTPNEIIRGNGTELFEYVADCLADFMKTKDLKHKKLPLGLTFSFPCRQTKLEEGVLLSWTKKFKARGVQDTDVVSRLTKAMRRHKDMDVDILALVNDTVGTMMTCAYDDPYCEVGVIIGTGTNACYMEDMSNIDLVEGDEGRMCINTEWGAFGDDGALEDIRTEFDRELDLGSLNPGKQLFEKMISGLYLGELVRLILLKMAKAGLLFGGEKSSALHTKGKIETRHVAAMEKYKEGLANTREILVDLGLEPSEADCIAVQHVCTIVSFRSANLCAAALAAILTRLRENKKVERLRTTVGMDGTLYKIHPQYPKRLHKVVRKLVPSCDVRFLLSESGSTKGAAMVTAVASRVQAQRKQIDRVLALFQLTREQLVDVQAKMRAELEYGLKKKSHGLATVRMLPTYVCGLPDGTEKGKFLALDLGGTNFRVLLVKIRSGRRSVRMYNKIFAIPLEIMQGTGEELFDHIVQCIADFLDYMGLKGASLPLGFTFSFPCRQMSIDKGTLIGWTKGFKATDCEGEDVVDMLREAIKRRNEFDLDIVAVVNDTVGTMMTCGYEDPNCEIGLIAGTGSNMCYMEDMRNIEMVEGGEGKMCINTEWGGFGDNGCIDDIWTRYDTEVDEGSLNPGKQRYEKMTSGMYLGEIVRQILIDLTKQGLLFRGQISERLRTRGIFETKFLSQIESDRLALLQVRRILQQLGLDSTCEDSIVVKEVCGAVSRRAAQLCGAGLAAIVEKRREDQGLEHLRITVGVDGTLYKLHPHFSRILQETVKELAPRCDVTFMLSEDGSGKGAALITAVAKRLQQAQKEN
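Assay system: recombinant HKDC1 hexokinase; detection: coupled resazurin fluorescence, excitation 525 nm, emission 613 nm; benchmarks: DMSO-plus-enzyme-mix negative control, buffer-substituted positive control; compound dosing: single 20 µM dose; schedule: 90 min at room temperature in dark; also added: glucose plus 1 mM ATP as hexokinase substrates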
A number is an active result; – = inactive; · = not tested or not shown. An excerpt weighted towards active compounds, which were near 1.3% of everything screened.

SMILES	Diaphorase inh	PfGluPho inh	Tb hexokinase	Diaphorase act	G6PDH CS	HKDC1 inh
CC1=C(C#N)C(=O)NC(=O)/C1=C\c1ccc(-c2cc(C)c(C)cc2[N+](=O)[O-])o1	60.9	–	–	–	–	–
Nc1c(C(=O)NC2CC2)c2nc3ccccc3nc2n1-c1ccc2c(c1)OCO2	66	–	–	–	–	–
CCCc1nc2sc3c(=O)n(N)cnc3c2c2c1COC(C)(C)C2	–	·	–	–	–	·
O=C(Cc1ccc(Cl)cc1Cl)Nc1cccc(S(=O)(=O)Nc2ccccc2F)c1	–	70	–	–	–	–
OCCCNC(=S)Nc1ccc2nccnc2c1	–	–	–	–	–	–
C=C(C)CCC(C)N1CCC(n2nccc2NC(=O)CCOc2ccccc2)CC1 (stereo not given)	·	–	·	·	·	–
O=C1c2cccc3c(N4CCCCC4)ccc(c23)C(=O)N1c1ccccn1	52.1	–	–	–	–	–
CCOc1ncccc1C(=O)Nc1cc(S(=O)(=O)N2CCCCC2)ccc1OC	·	–	·	·	·	–
Oc1cccc(C=NCc2ccccc2)c1O	62	–	–	–	60	–
Cn1ncc(N=Cc2ccccc2)c1C(N)=O	–	–	–	–	–	–
O=C(c1ccc(Cl)c(S(=O)(=O)NCc2ccco2)c1)N1CCN(c2ccc(F)cc2)CC1	–	–	–	–	–	–
CC(C)C[C@@H](NC(=O)C1CCC(CNC(=O)[C@H](Cc2ccccc2)NC(=O)OC(C)(C)C)CC1)C(=O)O (stereo not given in full)	·	–	·	·	·	–
N=c1sccn1CC(=O)Nc1cc(S(=O)(=O)N2CCCC2)ccc1Cl	–	–	–	–	–	–
COc1ccc(CN2C(=O)C(CC(=O)NCc3ccco3)CC(C(=O)N3CCOCC3)=C2C)cc1 (stereo not given)	·	–	·	·	·	·
COc1ccc(NC(=S)N2CCN(S(=O)(=O)c3ccc(F)cc3)CC2)cc1	·	–	·	·	·	–
Cc1cc(-c2nsc(=O)o2)c(S(C)(=O)=O)s1	–	67.9	–	–	–	–
COc1ccc(C(=O)CSc2n[nH]c(-c3ccco3)n2)cc1	–	–	–	–	–	–
CNc1cccccc1=S	–	65.3	–	–	–	–
CCn1c(SCC(=O)Nc2ccc3c(c2)c2ccccc2n3CC)nnc1-c1ccco1	–	75.8	–	–	–	–
Oc1ccc(Nc2nc(-c3ccc(O)cc3)cs2)cc1	–	–	–	–	–	–
CC(Sc1nnc(NC2CCCCC2)s1)C(=O)Nc1ccc2c(c1)C(=O)c1ccccc1C2=O (stereo not given)	56	–	–	–	–	–
O=C(NCCOc1ccccc1)C(=O)NCC1CCCO1 (stereo not given)	–	–	–	–	–	–
N#Cc1c2ccc(OCC(N)=O)cc2n2ccccc12	70.5	–	–	–	–	–
O=C(Cc1c(O)c2ccccc2[nH]c1=O)NCc1ccccc1F	–	–	54.1	–	–	–
Cc1ccc(-c2nnc(SCC(=O)N/N=C/c3ccc(C)s3)n2-c2ccccc2)cc1	–	–	–	–	–	–
SMILES	Diaphorase inh	PfGluPho inh	Tb hexokinase	Diaphorase act	G6PDH CS	HKDC1 inh
CC(C)OC(=O)CC1C(=O)NCCN1C(=O)COc1ccc(C(C)(C)C)cc1 (stereo not given)	·	–	·	·	·	–
CC(C)c1nc2sc3c(NCc4ccccc4)ncnc3c2c2c1COC(C)(C)C2	58.1	–	–	–	–	–
CCC(CC)C(=O)NCCc1cc2ccc(C)cc2[nH]c1=O	–	–	–	–	–	–
CCN(CC)CCNC(=O)CSc1c2c(nc3cc(Cl)ccc13)CCCC2	53.3	–	–	–	–	–
c1ccc(Nc2cccc(Nc3ccccc3)n2)cc1	54.9	–	–	–	–	–
COc1ccccc1C(=O)NS(=O)(=O)c1ccc(C)cc1	·	–	·	·	·	–
Cc1nc(N)sc1-c1csc(Nc2ccc(S(N)(=O)=O)cc2)n1	·	–	·	·	·	–
Cc1nn(C2CCS(=O)(=O)C2)c(C)c1CN(C)C(=O)c1ccccc1 (stereo not given)	·	–	·	·	·	–
COc1ccc(NC(=O)Nc2nnc(-c3ccncc3)s2)cc1	–	–	–	–	–	–
CCc1ccc(N2CSC3=C(C#N)C(c4cccs4)CC(=O)N3C2)cc1 (stereo not given)	–	62	–	–	–	–
COc1cc(C(=O)N(C(C)C)C2CCCCC2)cc(OC)c1OC	·	–	·	·	·	·
Cc1cc(C(=O)COc2cccnc2[N+](=O)[O-])c(C)n1Cc1cccs1	59.5	–	–	–	–	–
CC1CCCC(C)N1CCCNC(=O)c1ccc2c(c1)NC(=O)c1ccccc1S2 (stereo not given)	·	–	·	·	·	–
C/C(Cc1ccccc1)=N\NC(=O)CNC(=O)c1ccc(C(C)(C)C)cc1	–	–	–	–	–	–
COc1cc2nc(=S)n3[nH]c(CCn4c(C)nc5ccccc54)nc3c2cc1OC	88.8	–	–	–	–	–
O=c1c2cc(F)ccc2sn1-c1ccccc1	·	113.5	·	·	·	–
NC(N)=NN=C(c1ccc(F)cc1)c1ccc(C(F)(F)F)cc1	·	–	·	·	·	–
Cc1ccc(S(=O)(=O)/N=C2\C=C(Nc3ccc(O)cc3)C(=O)c3ccccc32)cc1	·	111.5	·	·	·	–
CC(SCc1ccccc1)C(=O)N/N=C/c1cc2c(cc1Br)OCO2 (stereo not given)	50.9	–	–	–	–	–
Cc1cc(C(C)(C)C)cc(C)c1C[n+]1ccc2ccccc2c1	·	–	·	·	·	–
COc1ccc2c(c1)-c1nc(/N=C/c3ccc(O)cc3)sc1CC2	56	–	–	–	–	–
C=CCSC1=N/C(=C\c2cc(OCC)c(OC(C)=O)c([N+](=O)[O-])c2)C(=O)S1	57	–	–	–	–	–
CCN(CC)c1nc2c3c(nc4c(c3c1C#N)CC(=O)N4c1ccc(Cl)cc1)NC(C)=N2	58.4	–	–	–	–	–
CC(C)(C)c1ccc(S(=O)(=O)/N=C2\C=C(NS(=O)(=O)c3ccccc3)C(=O)c3ccccc32)cc1	·	–	·	·	·	–
CC1(C)Cc2c(C#N)c(N3CCCC3)nc(-c3ccco3)c2CO1	55	·	–	–	–	·
SMILES	Diaphorase inh	PfGluPho inh	Tb hexokinase	Diaphorase act	G6PDH CS	HKDC1 inh
O=C(O)c1cccc(-n2sc3ccccc3c2=O)c1	·	114.2	·	·	·	–
CC(C)N1C(=O)CC(Nc2cccc3cccc(N)c23)C1=O (stereo not given)	51.8	–	–	–	–	–
CC(=O)OCCNc1cc(SC(C)C)c2nonc2c1[N+](=O)[O-]	52	–	–	–	–	–
Cc1ccc(Nc2c(-c3ccc(C)o3)nc3cnccn23)cc1	–	68.5	–	–	–	–
CNc1ccccc1	·	–	·	·	·	–
COc1ccc2cc(C(N)=O)/c(=N/NC(=O)c3ccco3)oc2c1	76	–	–	–	–	–

Bioassay records (PubChem BioAssay)
